Data reported in ChEMBL document CHEMBL4825700, “A comprehensive assessment of a new series of 5',6'-difluorobenzotriazole-acrylonitrile derivatives as microtubule targeting agents (MTAs)” (Eur J Med Chem, 2021).
pIC50: −log10 of the molar value. Activity calls are given as the source filed them.

Tests used:
[1] = Antiproliferative activity against human NSC lung cancer cells assessed as reduction in cell viability measured after 24 to 48 hrs by XTT assay; type: functional; settings: Non-small cell lung cancer cell line, time 24-48 hrs; for CC50: read-out: LC50 (the source's name)
[2] = test system: Panel CNS (Carcinoma cell lines); experiment: Antiproliferative activity against human CNS cancer cells assessed as reduction in cell viability measured after 24 to 48 hrs by XTT assay; type: functional; settings: time 24-48 hrs; for CC50: read-out: LC50 (the source's name)
[3] = Antiproliferative against human melanoma cells assessed as reduction in cell growth incubated for 24 to 48 hrs by XTT assay; type: functional; settings: Panel melanoma (Carcinoma cell lines), time 24-48 hrs; for CC50: read-out: LC50 (the source's name)
Procedure, shortened: (§1)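 NCI60 panel screen by the NCI Developmental Therapeutics Program: single dose of 10 µM first; compounds meeting inhibition criteria retested at five 10-fold dilutions, 100 µM to 0.01 µM; GI50, TGI and LC50 derived.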

CCRF-CEM [4] = experiment: Antiproliferative activity against human CCRF-CEM cells assessed as inhibition of cell growth at 10 uM measured after 24 to 48 hrs by XTT assay; type: functional; settings: time 24-48 hrs, read-out: GI; procedure, shortened: as §1
[5] = Antiproliferative against human breast cancer cells assessed as reduction in cell growth incubated for 24 to 48 hrs by XTT assay; type: functional, Panel breast (Carcinoma cell lines); settings: Breast carcinoma cell, time 24-48 hrs; procedure, shortened: as §1
[6] = Antiproliferative activity against human leukemia cells assessed as reduction in cell viability measured after 24 to 48 hrs by XTT assay; type: functional; settings: Panel leukemia (Carcinoma cell lines), time 24-48 hrs; for CC50: read-out: LC50 (the source's name)
CCRF-CEM [7] = experiment: Antiproliferative activity against human CCRF-CEM cells assessed as inhibition of cell proliferation measured after 96 hrs by MTT assay; type: functional, cell-based
NCI-H522 = experiment: Antiproliferative activity against human NCI-H522 cells assessed as reduction in cell growth at […] measured after 24 to 48 hrs by XTT assay; type: functional; settings: time 24-48 hrs, read-out: GI; procedure, shortened: as §1
HeLa [8] = experiment: Induction of cell cycle arrest in human HeLa cells assessed as accumulation of cells at S phase at 5 uM incubated for 24 hrs by 7-AAD staining based flow cytometry analysis (reference value: 5%); type: functional
Procedure, shortened: (§2)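 HeLa seeded at 50% confluence, treated after 24 h with 5 or 10 µM for 24 or 48 h. Adherent plus floating cells fixed in ice-cold 70% ethanol overnight at -20 °C, stained with 7-AAD 20 min at room temperature; 20000 events per sample by flow cytometry; phase percentages compared with control.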

HeLa [9] = experiment: Antiproliferative activity against human HeLa cells assessed as reduction in cell viability measured after 48 hrs by XTT assay; type: functional, cell-based
Procedure, shortened: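 HeLa (DMEM, 10% FBS, 37 °C, 5% CO2) seeded 1500 cells/well, treated 24 h later at 0.1–5 µM for 24 and 48 h; DMSO vehicle as control. XTT reagent 4 h at 37 °C, absorbance at 490 nm; IC50 calculated from viability; more than three independent experiments, each in triplicate.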

HeLa [10] = experiment: Induction of cell cycle arrest in human HeLa cells assessed as accumulation of cells at S phase at 5 uM incubated for 48 hrs by 7-AAD staining based flow cytometry analysis (reference value: 5%); type: functional; procedure, shortened: as §2
Sus scrofa [11] = organism: Sus scrofa; experiment: Displacement of colchicine from pig tubulin assessed as reduction in colchicine effectiveness on tubulin assembly measured every 20 secs for 30 mins by fluorescence based analysis
HeLa [12] = experiment: Induction of incomplete cytokinesis with increased cell dimension in human HeLa cells at 0.3 uM measured after 48 hrs by fluorescence microscopy; type: functional, cell-based
HeLa [13] = experiment: Induction of cell cycle arrest in human HeLa cells assessed as accumulation of cells at G2/M phase at 10 uM incubated for 24 hrs by 7-AAD staining based flow cytometry analysis (reference value: 30%); type: functional; procedure, shortened: as §2
HT1197 = experiment: Antiproliferative activity against human HT1197 cells assessed as reduction in cell growth at 4 to 16 uM incubated for 72 hrs in presence of extrusion-pump inhibitor, SS26 by CellTox based fluorescence analysis; type: functional; settings: dose 4-16 µM
Procedure, shortened: (§3)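 A498, A-704, A549 and HT1197 cells (DMEM high glucose, 10% FBS, 37 °C, 5% CO2) plated 500/well with SiR-DNA 0.5 µM and CellTox Green 0.8x, treated next day at 1, 2, 4, 8, 16 µM alone or with EPI SS26 at fixed 1 µM, 0.3% DMSO. Nuclei and dead cells imaged at 0, 24, 48, 72 h; percentage growth calculated; three technical replicates.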

HeLa [14] = experiment: Induction of cell cycle arrest in human HeLa cells assessed as accumulation of cells at S phase at 10 uM incubated for 24 hrs by 7-AAD staining based flow cytometry analysis (reference value: 5%); type: functional; procedure, shortened: as §2
HeLa [15] = experiment: Induction of cell cycle arrest in human HeLa cells assessed as accumulation of cells at G2/M phase at 10 uM incubated for 48 hrs by 7-AAD staining based flow cytometry analysis (reference value: 30%); type: functional; procedure, shortened: as §2
Tubulin (Homo sapiens) [16] = target: T1, Tubulin (Homo sapiens) (UniProt P68371+Q9H4B7+P0DPH7+P68366+Q13509+Q71U36+P04350+Q3ZCM7+P07437+P68363+Q9BQE3+Q6PEY2+Q13885+Q9BVA1+Q9BUF5); experiment: Disruption of microtubules in human HeLa cells assessed as increase in cytoplasmic dimensions at 50 nM incubated for 24 hrs by high-content confocal microscopy relative to control; type: cell-based
Procedure, shortened: (§4)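 HeLa treated 24 h at 10, 25, 50, 100 and 500 nM, stained for β-tubulin and nuclei (DAPI), imaged by high-content confocal microscopy; tubulin disassembly and cell dimension compared with controls.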

A498 = experiment: Antiproliferative activity against human A498 cells assessed as reduction in cell growth at 4 to 16 uM incubated for 72 hrs in presence of extrusion-pump inhibitor, SS26 by CellTox based fluorescence analysis; type: functional; settings: dose 4-16 µM; procedure, shortened: as §3
HeLa [17] = experiment: Induction of cell cycle arrest in human HeLa cells assessed as accumulation of cells at G0/G1 phase at 5 uM incubated for 48 hrs by 7-AAD staining based flow cytometry analysis (reference value: 65%); type: functional; procedure, shortened: as §2
HeLa [18] = experiment: Induction of cell cycle arrest in human HeLa cells assessed as accumulation of cells at G0/G1 phase at 10 uM incubated for 48 hrs by 7-AAD staining based flow cytometry analysis (reference value: 65%); type: functional; procedure, shortened: as §2
Sus scrofa [19] = organism: Sus scrofa; experiment: Inhibition of pig tubulin polymerization measuring every 20 sec for 30 mins by fluorescence based analysis
[20] = test system: Panel NCI-60 (60 carcinoma cell lines); experiment: Antiproliferative against human NCI-60 cells assessed as reduction in cell growth incubated for 24 to 48 hrs by XTT assay; type: functional; settings: time 24-48 hrs; procedure, shortened: as §1
Tubulin (Homo sapiens) [21] = target: T1, Tubulin (Homo sapiens); experiment: Disruption of microtubules in human HeLa cells assessed as beta-tubulin disassembly at 50 to 500 nM incubated for 24 hrs by high-content confocal microscopy; type: cell-based; settings: dose 50-500 nM; procedure, shortened: as §4
U-251 = experiment: Antiproliferative activity against human U-251 cells assessed as lethality measured after 24 to 48 hrs by XTT assay; type: functional; settings: time 24-48 hrs
Procedure, shortened: (§5)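 NCI60 screen run by the NCI Developmental Therapeutics Program. A single 10 µM dose was first tested across the full 60-cell-line panel. Compounds meeting the inhibition selection criteria were then retested at five 10-fold dilutions from 100 µM to 0.01 µM. GI50, TGI and LC50 were reported as molar concentrations for each tumour-type group.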

A549 = experiment: Antiproliferative activity against human A549 cells assessed as reduction in cell growth at 4 to 16 uM incubated for 72 hrs in presence of extrusion-pump inhibitor, SS26 by CellTox based fluorescence analysis; type: functional; settings: dose 4-16 µM; procedure, shortened: as §3
[22] = Antiproliferative against human ovarian cancer cells assessed as reduction in cell growth incubated for 24 to 48 hrs by XTT assay; type: functional, Panel ovarian (Carcinoma cell lines); settings: Ovarian carcinoma cell, time 24-48 hrs; procedure, shortened: as §1
[23] = Antiproliferative against human prostate cancer cells assessed as reduction in cell growth incubated for 24 to 48 hrs by XTT assay; type: functional; settings: Panel prostate (Carcinoma cell lines), time 24-48 hrs; procedure, shortened: as §1
HeLa [24] = experiment: Induction of cell cycle arrest in human HeLa cells assessed as accumulation of cells at G0/G1 phase at 5 uM incubated for 24 hrs by 7-AAD staining based flow cytometry analysis (reference value: 65%); type: functional; procedure, shortened: as §2
[25] = Antiproliferative against human renal cancer cells assessed as reduction in cell growth incubated for 24 to 48 hrs by XTT assay; type: functional; settings: Panel renal (Carcinoma cell lines), time 24-48 hrs; procedure, shortened: as §1
HeLa [26] = experiment: Induction of cell cycle arrest in human HeLa cells assessed as accumulation of cells at G2/M phase at 5 uM incubated for 24 hrs by 7-AAD staining based flow cytometry analysis (reference value: 30%); type: functional; procedure, shortened: as §2
A704 = experiment: Antiproliferative activity against human A704 cells assessed as reduction in cell growth at 4 to 16 uM incubated for 48 to 72 hrs in presence of extrusion-pump inhibitor, SS26 by CellTox based fluorescence analysis; type: functional; settings: dose 4-16 µM, time 48-72 hrs; procedure, shortened: as §3
HeLa [27] = experiment: Induction of cell cycle arrest in human HeLa cells assessed as accumulation of cells at G0/G1 phase at 10 uM incubated for 24 hrs by 7-AAD staining based flow cytometry analysis (reference value: 65%); type: functional; procedure, shortened: as §2
[28] = Antiproliferative activity against human colon cancer cells assessed as reduction in cell viability measured after 24 to 48 hrs by XTT assay; type: functional, Panel colon (Carcinoma cell lines); settings: Colon carcinoma cell, time 24-48 hrs
HeLa [29] = experiment: Induction of cell cycle arrest in human HeLa cells assessed as accumulation of cells at G2/M phase at 5 uM incubated for 48 hrs by 7-AAD staining based flow cytometry analysis (reference value: 30%); type: functional; procedure, shortened: as §2
HeLa [30] = experiment: Induction of cell cycle arrest in human HeLa cells assessed as accumulation of cells at S phase at 10 uM incubated for 48 hrs by 7-AAD staining based flow cytometry analysis (reference value: 5%); type: functional; procedure, shortened: as §2
[31] = test system: Panel CNS (Carcinoma cell lines); experiment: Antiproliferative activity against human CNS cancer cells assessed as lethality measured after 24 to 48 hrs by XTT assay; type: functional; settings: time 24-48 hrs; procedure, shortened: as §5
[32] = read-out: LC50 (the source's name)

N#C/C(=C\c1cccc2cnccc12)n1nnc2ccccc21
GI50 [1]: 532 nM | TGI [1]: ≥ 5130 nM | CC50 [1]: > 100000 nM | GI50 [2]: 184 nM | TGI [2]: ≥ 3610 nM | CC50 [2]: > 100000 nM | GI50 [3]: 2040 nM | TGI [3]: > 100000 nM | CC50 [3]: > 100000 nM | inhibition of growth at 10 µM (CCRF-CEM [4]): 100% | GI50 [5]: 557 nM | LC50 [5]: > 100000 nM | TGI [5]: ≥ 2840 nM | GI50 [6]: 253 nM | TGI [6]: ≥ 24300 nM | CC50 [6]: > 100000 nM

COc1ccc(/C=C(\C#N)n2nnc3ccccc32)cc1
pIC50 (CCRF-CEM [7]): 6.70

Cc1ccc(/C=C(\C#N)n2nnc3cc(F)c(F)cc32)cc1
GI50 [1]: 291 nM | TGI [1]: 1120 nM | CC50 [1]: ≥ 6780 nM | inhibition of growth (NCI-H522): 93% | Activity (HeLa [8]): 7% | pIC50 (HeLa [9]): 5.49 | Activity (HeLa [10]): 9% | GI50 [2]: 1480 nM | TGI [2]: 2940 nM | CC50 [2]: ≥ 5830 nM | Activity (Sus scrofa [11]): Active | Activity (HeLa [12]): Active | GI50 [3]: 360 nM | TGI [3]: ≥ 100000 nM | CC50 [3]: ≥ 7670 nM | Activity (HeLa [13]): 66% | Activity (HT1197): Active | Activity (HeLa [14]): 14% | Activity (HeLa [15]): 87% | fold change (FC) (Tubulin (Homo sapiens) [16]): 3 | Activity (A498): Active | Activity (HeLa [17]): 41% | Activity (HeLa [18]): 10% | inhibition (Sus scrofa [19]): Active | GI50 [20]: ≤ 100 nM | TGI [20]: ≤ 1000 nM | CC50 [20, 32]: ≤ 1000 nM | Activity (Tubulin (Homo sapiens) [21]): Active | Activity (U-251): >=90% | Activity (A549): Active | GI50 [22]: 1470 nM | TGI [22]: ≥ 6080 nM | CC50 [22, 32]: ≥ 33800 nM | GI50 [23]: 3320 nM | TGI [23]: 15600 nM | CC50 [23, 32]: 66200 nM | Activity (HeLa [24]): 39% | GI50 [5]: 1160 nM | LC50 [5]: > 100000 nM | TGI [5]: ≥ 5390 nM | GI50 [6]: 391 nM | TGI [6]: ≥ 871 nM | CC50 [6]: > 100000 nM | GI50 [25]: 1770 nM | TGI [25]: 7410 nM | CC50 [25, 32]: ≥ 36700 nM | Activity (HeLa [26]): 54% | Activity (A704): Active | Activity (HeLa [27]): 20% | GI50 [28]: 421 nM | TGI [28]: 1530 nM | CC50 [28, 32]: ≥ 5800 nM | Activity (HeLa [29]): 50% | Activity (HeLa [30]): 3% | Activity [31]: >=90%
